Reference: paper PMC5003403 (Clinical breast cancer, 2012)

Assays:
[1] = type: in vivo; settings: human, plasma, oral, 25 mg
Procedure, shortened: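 Nine patients took oral 25 mg daily with food from day 1, adding intramuscular 250 mg fulvestrant from day 8 every 28 ± 5 days. Plasma was sampled over 24 h after the day-7 dose and again after about 120 ± 7 days of combination. Samples went into prechilled heparinised tubes on ice, spun at 1000–1200g for 10–15 min at 4°C and held at about −70°C. LC-MS/MS, LLOQ 0.1 ng/mL. Noncompartmental analysis: Cmax by inspection, AUC by linear trapezoid, t1/2 = 0.693/λz.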

[2] = tested on: serum IGFBP-3 (IGF-binding protein 3); assay: Serum IGFBP-3 levels; type: in vivo, human; settings: Day 7 (exemestane alone); mean ± SD; n 22
Procedure, shortened: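 Serum was taken at baseline, after 1 week of single-agent oral exemestane 25 mg daily (day 7), and at day 120 (±7). About 5 mL venous blood went into serum separator tubes, clotted for at least 30 min and was centrifuged at 3000 rpm for 10 min. Serum was frozen at −70°C until assay. Day differences were tested by repeated-measures ANOVA.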

[3] = tested on: serum IGF-1 (insulin-like growth factor 1); assay: Serum IGF-1 levels; type: in vivo, human; settings: Day 7 (exemestane alone); mean ± SD; n 23

SMILES: C=C1C[C@@H]2[C@H](CC[C@]3(C)C(=O)CC[C@@H]23)[C@@]2(C)C=CC(=O)C=C12 [Exemestane]
- AUC(0-t) [1]: 61.7 ± 17.1 ng·h/mL
- Cmax [1]: 20.1 ± 7.7 ng/mL
- half-life [1]: 7.94 ± 1.32 h
- IGFBP-3 serum level [2]: 5273 ± 1372 ng/mL
- IGF-1 serum level [3]: 141 ± 55.1 ng/mL
